cytoskel mod: modifiers of F-actin cytoskeleton organization, primary screen, imaging, HUVEC, phalloidin staining, high-content imaging; HUVEC TNFa F-actin phalloidin imaging; inhibition, % at 2 µM; 0.18% of 91,000 active; AID 836, 2007;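 active means inhibition above the batch mean plus 3 SD and confirmed as a hit by visual image inspection, cut at about 30% in these data, passing the limit was not always enough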
H69AR inhibit: proliferation blockers of H69AR lung cancer cells, primary screen, cell-based, human, 86K library | H69AR lung tumor viability, ATP luminescence, 72 h; active compounds read low | viability, % at 10 µM | 6% of 85,000 active;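 active means viability at or below 40%; inactive means viability above 40%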;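 further: multidrug resistant small cell line overexpressing MRP-1 efflux transporter; 100% = mean luminescence of untreated control wells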
PTK2B oligo ant: antagonists of Pyk2 self-association, primary screen, Q293 cells, FERM NanoBiT luminescence, HTS. Protein-tyrosine kinase 2-beta (Homo sapiens), Q14289. active compounds read low. z-score (the deposit names both 25 µM and 10 µM). 0.83% of 99,000 active. AID 1347419, 2020;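 active means Z-score of -3 or lower, scaled per plate to the spread of control and sample wells; inactive means z-score above -3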;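 further: negative z-score means lost luminescence so less FERM oligomerization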
Target sequence (Q14289 whole entry, looked up): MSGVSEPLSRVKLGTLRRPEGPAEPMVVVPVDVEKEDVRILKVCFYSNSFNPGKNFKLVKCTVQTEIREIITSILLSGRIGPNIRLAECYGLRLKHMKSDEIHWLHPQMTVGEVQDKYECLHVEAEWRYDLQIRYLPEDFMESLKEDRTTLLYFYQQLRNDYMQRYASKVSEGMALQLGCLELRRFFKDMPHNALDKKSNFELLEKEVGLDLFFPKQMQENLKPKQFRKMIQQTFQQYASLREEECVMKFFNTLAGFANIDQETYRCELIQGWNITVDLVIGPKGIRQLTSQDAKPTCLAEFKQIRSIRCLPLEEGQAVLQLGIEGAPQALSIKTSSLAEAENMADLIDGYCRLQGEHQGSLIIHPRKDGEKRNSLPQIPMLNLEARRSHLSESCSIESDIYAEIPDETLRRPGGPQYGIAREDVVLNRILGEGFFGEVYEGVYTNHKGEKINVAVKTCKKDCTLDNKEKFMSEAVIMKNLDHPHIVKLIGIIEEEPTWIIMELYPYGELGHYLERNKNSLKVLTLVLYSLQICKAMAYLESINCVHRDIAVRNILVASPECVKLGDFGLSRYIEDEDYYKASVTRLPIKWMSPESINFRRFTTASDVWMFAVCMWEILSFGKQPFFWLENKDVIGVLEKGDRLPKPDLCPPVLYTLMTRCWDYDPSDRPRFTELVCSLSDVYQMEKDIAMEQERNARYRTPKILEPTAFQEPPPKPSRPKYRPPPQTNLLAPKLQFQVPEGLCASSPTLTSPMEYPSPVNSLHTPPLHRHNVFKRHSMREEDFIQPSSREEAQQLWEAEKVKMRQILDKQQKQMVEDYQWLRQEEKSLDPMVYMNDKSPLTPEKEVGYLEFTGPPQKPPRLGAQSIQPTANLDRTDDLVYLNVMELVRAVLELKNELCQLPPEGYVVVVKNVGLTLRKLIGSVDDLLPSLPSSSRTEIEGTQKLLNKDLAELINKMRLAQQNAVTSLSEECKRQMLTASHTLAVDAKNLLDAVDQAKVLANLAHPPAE
HUVEC prolif 384: inhibitors of HUVEC proliferation, primary screen, cell-based, 384-well; 1.1% of 86,000 active; CellTiter-Glo luminescence, 72 h; active compounds read low; viability, % at 10 µM (by protocol); AID 648, 2007;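 active means viability at or below 30%; inactive means viability above 30%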;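 further: 100% = median luminescence of DMSO-only cell control wells on each plate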
Jurkat viability: cytotoxicity toward Jurkat T cells, primary screen, cytotoxicity control, cell-based, Jurkat E6.1, 60K MLSMR library; Jurkat E6.1 viability, ATP luminescence, 48 h; inhibition, % at 4 µM; AID 463, 2006; 1.2% of 56,000 active;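 active means inhibition above the mean inhibition of all tested compounds plus 3 SD, cut at about 28% in these data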
Lung fibro prol: antiproliferative effect on LL 47 fibroblasts – human, LL 47 cells, CellTiter-Glo luminescence, primary screen; viability, % at 10 µM; LL 47 human lung fibroblast viability, ATP luminescence; active compounds read low; 1.1% of 85,000 active;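 active means viability at or below 50% in the single dose screen; inactive means viability above 50%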;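 further: compound exposure lasted 72 h before the ATP readout; 100% = median luminescence of untreated cell-only wells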
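Material: Human LL 47 lung fibroblast cells | Input: 1,150 cells/well | Buffer or medium: IMEM plus 15% FBS | Compound dosing: 0.1% DMSO in all compound wells | Times: Overnight cell rest, 72 h compound treatment at 37 °C | Signal: CellTiter-Glo luminescence measuring cellular ATP | Measure: % viability versus median cells-only luminescence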
Active calls of the source: *; . = no result given. Rows were chosen to be rich in hits. Some 6% of all compounds tested hit in one or more screens of this group.

SMILES | cytoskel mod | H69AR inhibit | PTK2B oligo ant | HUVEC prolif 384 | Jurkat viability | Lung fibro prol
CC(=O)NC(Cc1ccccc1C)C(=O)NC1CCN(c2c3c(nc4ncnn24)CCC3)CC1 (centres undefined) | . | 88.9 | . | 97.2 | 2.8 | 101.7
c1ccc(-c2nc(CSc3n[nH]c(-c4cccs4)n3)cs2)cc1 | 3.6 | 81.6 | 0.13 | 89.6 | . | 101.1
COc1ccc(-c2nc3scc(-c4ccccc4)n3n2)cc1 | -2.4 | 31.4* | -0.58 | 67.2 | 10.8 | 73.8
CCOC(=O)N1CCN(C(=O)C2CCCN(Cc3nc(-c4ccc(Cl)cc4)oc3C)C2)CC1 (centres undefined) | 3.2 | 81.7 | . | 84.4 | 48.9* | 92.5
c1ccc2c(c1)[nH]c1c(N3CCC4(CC3)OCCO4)ncnc12 | 13.3 | 39.5* | 0.29 | 77.0 | . | 89.3
OC1(c2cccc(C(F)(F)F)c2)CCN(c2ccc(-c3ccccc3)nn2)CC1 | 1.4 | . | 0.45 | 91.9 | . | 101.7
COc1cc2ccccc2cc1C(=O)Nc1ccc(N2CCN(C)CC2)cc1 | . | 7.1* | -0.22 | 9.0* | -1.1 | 72.2
CCOC(=O)COc1ccc2c(c1)C(=O)CC1(CCN(C(C)=O)CC1)O2 | 16.5 | 91.8 | -0.04 | 92.1 | . | 92.1
COc1cc(-c2nnc(SCC3(c4ccc(Br)cc4)OCCO3)o2)cc(OC)c1OC | -13.7 | . | -1.37 | . | . | .
Cc1cc(C)n(-c2nc3c(c(=O)[nH]c(=O)n3C)n2CC(O)COc2ccc(Cl)cc2Cl)n1 (centres undefined) | -14.0 | 13.2* | 0.18 | 47.6 | . | 72.5
CCCCS(=O)(=O)Nc1ccc(Cc2ccncc2)cc1 | -15.1 | 89.3 | -0.57 | 100.6 | 5.7 | 96.2
O=S(=O)(CCc1nc2ccccc2s1)c1ccc2ccccc2c1 | -4.2 | 90.9 | -0.11 | 91.7 | . | 91.5
Cc1cc(C)n(-c2nc3c(c(=O)[nH]c(=O)n3C)n2CCc2ccccc2)n1 | 19.2 | 24.1* | 0.23 | 76.6 | 13.3 | 91.6
CCOc1ccc(Br)cc1/C(C)=N\NC1=NCCN1 | 11.4 | 17.7* | 0.93 | 58.2 | . | 51.5
O=C(CSc1nnc(-c2ccc(O)cc2)o1)N1CCOCC1 | . | 77.9 | 0.05 | 87.0 | 4.2 | 98.5
Cc1ccc2nsnc2c1S(=O)(=O)N(Cc1cc2cccc(C)c2[nH]c1=O)CC1CCCO1 (centres undefined) | -8.7 | 10.3* | -0.56 | 60.1 | 0.8 | 90.5
O=C(NN=C1CCCCCCCCCCC1)c1ccccc1F | . | . | -0.58 | . | . | .
Cc1ncoc1C(=O)Nc1ccc(Oc2ccccc2)cc1 | 15.7 | 87.3 | 0.69 | 91.8 | 1.3 | 97.0
c1ccc(-c2nc(-c3ccncc3)no2)cc1 | 12.0 | 90.1 | 0.19 | 99.1 | -2.5 | 102.4
CC(C)c1nc(SCC(=O)N2CCCc3ccccc32)c2c(=O)n(C)c(=O)n(C)c2n1 | 0.9 | 14.2* | . | 57.4 | . | 83.7
c1cncc(-c2nnc(C3CCCCC3)o2)c1 | -3.8 | 98.3 | 0.32 | 97.2 | 9.2 | 97.3
O=C(CSc1nnc(CCCN2C(=O)c3cccc4cccc(c34)C2=O)n1-c1ccccc1)N1CCN(CCO)CC1 | . | . | 0.33 | . | . | .
Cn1c(=O)c2c(nc(CN3CCN(Cc4ccccc4)CC3)n2Cc2ccc(Cl)cc2)n(C)c1=O | -0.9 | 10.4* | . | 69.7 | 2.2 | 45.4*
COc1cc(/C=C/C(=O)c2c(O)ccc3c(C)cc(=O)oc23)ccc1O | -9.6 | . | -3.01* | . | . | .
CCOc1cc(C#N)c(NC(=O)c2ccnn2C)cc1OCC | . | 82.6 | . | 111.3 | -0.2 | 97.2
SMILES | cytoskel mod | H69AR inhibit | PTK2B oligo ant | HUVEC prolif 384 | Jurkat viability | Lung fibro prol
COc1ccc(C(=O)N2CC3(CC(c4ccc(Cl)cc4)=NO3)C[C@H]2C(=O)NCC(N)=O)cc1 (some centres undefined) | 3.3 | . | . | . | . | .
Cc1cc(C)n(-c2nc3c(c(=O)[nH]c(=O)n3C)n2Cc2ccccc2)n1 | 2.3 | 101.3 | -0.1 | 95.5 | -4.1 | 97.0
Cc1ccc(CCC2C3=C(CCCC3=O)OC3=C2C(=O)CCC3)cc1 | 19.1 | 95.5 | -1.02 | 106.5 | . | 93.0
COc1ccc(N2CCn3c2nc2c3c(=O)n(CCCc3ccccc3)c(=O)n2C)c(OC)c1 | 26.6 | 83.7 | -1.74 | 67.5 | 49.8* | 68.6
COc1ccc(/C=C/C(=O)NCC(=O)N/N=C/c2cc(Br)ccc2OCc2ccccc2)cc1 | -5.3 | 7.4* | 0.29 | 46.2 | . | 78.0
CCCc1cc(=O)n2[nH]c(-c3ccc(OC)cc3)nc2n1 | -0.4 | 103.1 | -1.13 | 90.2 | . | 101.6
CCOC(=O)c1cnc2ccc(OC)cc2c1Nc1ccc2c(c1)OCCO2 | -11.9 | . | -3.95* | . | . | .
O=C(O)CN1C(=O)SC(Nc2ccccc2C(=O)O)C1=O (centres undefined) | 2.9 | 93.7 | 0.9 | 95.4 | . | 101.9
COc1ccc(-c2n[nH]c(C)c2-c2ccc(Cl)cc2)c(O)c1OC | 2.9 | 35.1* | -2.44 | 60.2 | -5.6 | 89.6
CC(=O)Nc1ccc(-c2nnc(SCC(=O)n3c4c(c5ccccc53)CCCC4)n2C)cc1 | -16.8 | 35.2* | -0.31 | 93.2 | 11.8 | 99.9
CC1CCC(NC(=O)c2cc3c(=O)n(C)c4ccccc4c3n2C)CC1 (centres undefined) | -12.7 | 29.0* | . | 68.0 | 1.3 | 88.4
COC(=O)c1cn(NC(=O)c2cc(OC)c(OC)c(OC)c2)c(=O)c2ccccc12 | -14.1 | 18.5* | 0.08 | 19.8* | . | 49.2*
COc1ccc(OC)c(N=c2oc3c(OC)cccc3cc2C(=O)NCc2ccco2)c1 | . | 87.9 | -0.44 | 94.1 | -0.2 | 91.7
COc1cc(C)c(C(C)C)cc1S(=O)(=O)n1cnc(C)c1 | . | 33.7* | . | 42.9 | 85.1* | 55.9
O=C1c2ccccc2C(=O)c2c1ccc1c(=O)n(C3CCCCC3)[nH]c21 | 1.5 | 36.0* | 1.18 | 3.2* | . | .
O=C(Nc1cnn(Cc2ccc(Cl)cc2Cl)c1)c1cc(-c2cccs2)on1 | 6.2 | 19.4* | 1.4 | 66.4 | 4.0 | 97.1
C=CCOc1ccccc1/C=c1\sc2nc(=O)c(C)nn2c1=O | 1.6 | 32.9* | 0.27 | 90.1 | -6.2 | 97.5
O=C(c1ccc(C(=O)N2CCCc3ccccc32)s1)N1CCCc2ccccc21 | 16.9 | . | -3.28* | . | . | .
CNC(=O)NC(=O)CSc1ccc(NC(C)=O)cc1 | 30.1 | 85.5 | 0.67 | 85.7 | 1.9 | 101.9
CC1CCN(C(=O)CSc2nnc(-c3cc4ccccc4cc3O)n2Cc2ccco2)CC1 | -6.9 | 77.7 | 0.64 | 99.4 | 0.1 | 98.4
COc1ccc(Nc2nc(NCCO)nc(OC)n2)cc1 | 5.9 | 104.8 | 1.56 | 85.9 | . | 91.3

From PubChem
